Consider 24 compounds from ChEMBL document CHEMBL1147131, “Investigation of the lactam side chain length necessary for optimal indenoisoquinoline topoisomerase I inhibition and cytotoxicity in human cancer cell cultures” (J Med Chem, 2007).

The source made the active and inactive calls. The calls are words filed in the database; no cut-off is given here.

Data set [1] is described as follows: Cytotoxicity against human HCT116 cells. The note with it: HCT-116 cells. The data set is classed as cell-based.
The nature of data set [2]: Cytotoxicity against human UACC62 cells. The following applies: UACC-62 cells. It counts as cell-based.
Data set [3] in a line: Cytotoxicity against human OVCAR-3 cells. It counts as cell-based.
Data set [4] can be described thus: Cytotoxicity against human SN12C cells. The data set is classed as cell-based.
Data set [5] can be described thus: Cytotoxicity against human DU145 cells. It counts as cell-based. The following applies: DU-145 cells.
A short description of data set [6]: Cytotoxicity against human […] cells. It counts as cell-based.
The test system of data set [7] is SF-268. As to the kind of experiment: Cytotoxicity against human SF268 cells. It counts as functional.
A short description of data set [8]: Cytotoxicity against human HOP62 cells. The note with it: HOP-62 cells. The data set is classed as cell-based.
Data set [9] has as its target T1, DNA topoisomerase 1 (Homo sapiens) (UniProt P11387).
T1 sequence (whole entry): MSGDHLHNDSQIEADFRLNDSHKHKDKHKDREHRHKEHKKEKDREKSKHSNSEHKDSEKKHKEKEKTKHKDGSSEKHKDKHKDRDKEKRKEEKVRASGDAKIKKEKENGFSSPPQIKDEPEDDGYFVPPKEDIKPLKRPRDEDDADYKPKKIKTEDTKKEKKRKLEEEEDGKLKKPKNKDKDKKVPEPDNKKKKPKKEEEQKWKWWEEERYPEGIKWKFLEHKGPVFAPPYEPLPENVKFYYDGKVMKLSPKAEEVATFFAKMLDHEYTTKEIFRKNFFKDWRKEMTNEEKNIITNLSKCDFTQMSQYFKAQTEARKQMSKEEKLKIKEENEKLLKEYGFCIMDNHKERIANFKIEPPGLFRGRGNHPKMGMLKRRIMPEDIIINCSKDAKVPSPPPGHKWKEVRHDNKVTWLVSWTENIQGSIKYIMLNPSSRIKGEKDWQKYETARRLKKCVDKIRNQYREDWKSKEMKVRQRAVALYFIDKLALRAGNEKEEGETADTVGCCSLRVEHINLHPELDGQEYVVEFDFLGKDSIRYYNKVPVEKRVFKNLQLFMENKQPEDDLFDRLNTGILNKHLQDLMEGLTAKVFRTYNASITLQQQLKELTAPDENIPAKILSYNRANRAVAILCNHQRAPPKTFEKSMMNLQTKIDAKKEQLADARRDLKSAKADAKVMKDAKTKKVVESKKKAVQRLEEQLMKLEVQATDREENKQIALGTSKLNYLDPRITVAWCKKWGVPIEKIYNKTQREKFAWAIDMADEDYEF
As to the kind of experiment: Inhibition of human recombinant topoisomerase 1-mediated DNA cleavage after 30 mins. In outline:
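Human recombinant Top1 purified from baculovirus. Substrate: 161 bp PvuII/HindIII fragment of pBluescript SK(−), 3′-end labeled at the HindIII site by Klenow fill-in with [α-32P]-dGTP. About 50,000 dpm per reaction, incubated with Top1 plus drug for 30 min at 22 °C. Stopped with SDS (0.5% final). Run on denaturing 16% polyacrylamide/7 M urea gels and phosphorimaged. Cleavage scored semi-quantitatively (+ scale) against the parent indenoisoquinoline.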

`COc1cc2c3c(n(CCCNCCCNCCN)c(=O)c2cc1OC)-c1cc2c(cc1C3=O)OCO2`: the GI50 was 23 µM in [1]; 37 µM in data set [2]; 20 µM in [3]; 20 µM in data set [4]; 52 µM in data set [5]; 38 µM in [6].
Consider `NCCCCCCCn1c2c(c3ccccc3c1=O)C(=O)c1ccccc1-2`, for which the GI50 in data set [7] amounted to 1.78 µM; in [8] it was 1.2 µM; in [1], 1.26 µM; in data set [2] it was 2 µM; in [3], 1.7 µM; in data set [4], 1.66 µM. The GI50 in [5] amounted to 0.832 µM; in data set [6], 2.24 µM. The outcome in data set [9] was inactive.
In [6], `COc1cc2c3c(n(C)c(=O)c2cc1OC)-c1cc2c(cc1C3=O)OCO2` returned a GI50 of 96 µM.
Turning to `O=C1c2ccccc2-c2c1c1ccccc1c(=O)n2Cc1cccnc1`, the GI50 in data set [7] came out at 6.76 µM; in data set [8], 7.59 µM; in [2] it was 8.71 µM; in data set [3] it was 13.8 µM; in data set [4], 13.8 µM; in data set [5], 13.8 µM. The compound further came in with a GI50 in [6] of 42.7 µM.
Regarding `NCCCCCCCCCn1c2c(c3ccccc3c1=O)C(=O)c1ccccc1-2`, the GI50 worked out at 9.77 µM in [7]; 6.76 µM in data set [8]; 6.46 µM in data set [1]; 9.33 µM in data set [2]; 9.55 µM in [3]; 8.51 µM in data set [4]. The GI50 came to 6.03 µM in data set [5] and 9.55 µM in data set [6]. The result in data set [9] was inactive.
For `CC(C)(C)OC(=O)NCCCCCCCn1c2c(c3ccccc3c1=O)C(=O)c1ccccc1-2`, the GI50 in data set [7] amounted to 20.9 µM; in data set [1], 17.4 µM; in [2], 20 µM; in [3], 33.9 µM; in data set [4] it was 74.1 µM; in data set [5] it was 31.6 µM. The compound also yielded a GI50 in data set [6] of 81.3 µM. Moreover, the outcome in data set [9] was inactive.
Regarding `CC(C)(C)OC(=O)NCCCCCCCCCCCCn1c2c(c3ccccc3c1=O)C(=O)c1ccccc1-2`, the GI50 was 20.4 µM in data set [7]; 32.4 µM in data set [8]; > 100 µM in [1]; 27.5 µM in data set [2]; > 100 µM in [3]; > 100 µM in data set [4]. Moreover, the GI50 in data set [5] was 91.2 µM; in [6], > 100 µM.
As for `NCCCCn1c2c(c3ccccc3c1=O)C(=O)c1ccccc1-2`, the GI50 in [7] was 0.1 µM; in data set [8], 0.08 µM; in data set [1] it was 0.1 µM; in data set [2] it was 0.05 µM; in data set [3] it was 0.52 µM; in [4] it was 0.04 µM. Further, the GI50 in data set [5] worked out at 0.01 µM; in [6], 0.84 µM.
Consider `CC[C@@]1(O)C(=O)OCc2c1cc1n(c2=O)Cc2cc3ccccc3nc2-1` [CAMPTOTHECIN], for which the GI50 in data set [7] was found to be 0.01 µM; in data set [6], 0.04 µM.
For the compound `CC(C)(C)OC(=O)NCCCCCCCCCCCn1c2c(c3ccccc3c1=O)C(=O)c1ccccc1-2`, the GI50 is 29.5 µM in [7]; 20.9 µM in data set [8]; 35.5 µM in data set [1]; 24 µM in data set [2]; 70.8 µM in [3]; > 100 µM in [4]. Also, the GI50 in [5] is 91.2 µM; in data set [6] it was > 100 µM.
`CC(C)(C)OC(=O)NCCCCCCCCn1c2c(c3ccccc3c1=O)C(=O)c1ccccc1-2`: the GI50 is 8.71 µM in [7]; 10.7 µM in [8]; 25.7 µM in data set [1]; 15.5 µM in [2]; > 50.1 µM in [4]; > 50.1 µM in data set [5]. Further, in [6], the GI50 is > 50.1 µM. In addition, in data set [9], the outcome was inactive.
Consider `COc1cc2c3c(n(CCCNCCNCCCN)c(=O)c2cc1OC)-c1cc2c(cc1C3=O)OCO2`, for which the GI50 in [8] was 2.9 µM; in data set [1] it was 1.3 µM; in data set [2], 1.9 µM; in [3], 8.1 µM; in data set [4], 1.7 µM; in data set [5], 4.6 µM. The compound also registered a GI50 in data set [6] of 3.4 µM.
On to `NCCCCCCCCCCCCn1c2c(c3ccccc3c1=O)C(=O)c1ccccc1-2`, for which the GI50 amounted to 18.2 µM in [7]; 17 µM in [8]; 14.8 µM in data set [2]; 17.8 µM in data set [3]; 13.5 µM in data set [4]; 19.1 µM in data set [5]. For the same compound, the 50% growth inhibitory concentration (GI50) in [6] came to 19.5 µM.
Turning to `O=C1c2ccccc2-c2c1c1ccccc1c(=O)n2Cc1ccccn1`, the 50% growth inhibitory concentration (GI50) in data set [7] is 12.3 µM; in data set [8], 11.2 µM; in data set [2], 10.7 µM; in data set [3], 13.8 µM; in data set [4], 28.2 µM; in [5], 13.5 µM. Further, in [6], growth was halved (GI50) at 3.09 µM. The outcome in [9] was inactive.
With `O=C1c2ccccc2-c2c1c1ccccc1c(=O)n2CCc1cccnc1`, the GI50 was 27.5 µM in data set [7]; 28.8 µM in [8]; 89.1 µM in [2]; > 100 µM in data set [3]; > 100 µM in data set [4]; 81.3 µM in data set [5]. Besides, in data set [6], growth was halved (GI50) at 4.57 µM. In [9], the result was inactive.
As for `NCCCCCCCCCCCn1c2c(c3ccccc3c1=O)C(=O)c1ccccc1-2`, the GI50 is 2.04 µM in data set [7]; 2.19 µM in data set [8]; 1.91 µM in data set [1]; 1.7 µM in [2]; 2.09 µM in data set [3]; 2 µM in data set [4]. For the same compound, the figures for the GI50 in data set [5] and in [6] were 4.57 µM and 11 µM, respectively.
With `NCCCCCCn1c2c(c3ccccc3c1=O)C(=O)c1ccccc1-2`, the GI50 was 1.23 µM in data set [7]; 1.29 µM in data set [8]; 0.912 µM in data set [1]; 1.62 µM in data set [2]; 2 µM in data set [3]; 1.32 µM in [4]. Also, the GI50 is 0.603 µM in data set [5] and 2.04 µM in [6].
For `CC(C)(C)OC(=O)NCCCCCCCCCn1c2c(c3ccccc3c1=O)C(=O)c1ccccc1-2`, the GI50 in data set [7] is 17.8 µM; in [8], 24.5 µM; in [2], 17.4 µM; in data set [3], 28.8 µM; in data set [4], 77.6 µM; in data set [5], > 100 µM. Moreover, the GI50 in data set [6] was > 100 µM.
In the case of `COc1cc2c3c(n(CCCNCCCNCCCN)c(=O)c2cc1OC)-c1cc2c(cc1C3=O)OCO2`, the GI50 in data set [1] was 43 µM; in data set [2], 44 µM; in data set [3], 0.88 µM; in [4] it was 33 µM; in data set [5], > 100 µM; in data set [6], 68 µM.
For `O=C1c2ccccc2-c2c1c1ccccc1c(=O)n2CCc1ccccn1`, the GI50 was 17.4 µM in data set [7]; 21.4 µM in data set [8]; 27.5 µM in data set [2]; > 100 µM in data set [3]; 77.6 µM in [4]; 74.1 µM in data set [5]. In data set [6], it took 5.13 µM to inhibit growth by half (GI50). For the same compound, the outcome in data set [9] was inactive.
Consider `NCCn1c2c(c3ccccc3c1=O)C(=O)c1ccccc1-2`, for which the GI50 in data set [7] was determined as 0.21 µM; in data set [8], 0.62 µM; in data set [1] it was 0.27 µM; in [2] it was 0.92 µM; in [3], 0.71 µM; in [4], 0.49 µM. The figures for the GI50 in [5] and in data set [6] were 0.76 µM and 0.92 µM, respectively.
For the compound `NCCCn1c2c(c3ccccc3c1=O)C(=O)c1ccccc1-2`, the GI50 in [7] worked out at 0.25 µM; in [8] it was 0.2 µM; in [1], 0.18 µM; in data set [2] it was 0.26 µM; in data set [3] it was 1.38 µM; in data set [4], 0.16 µM. In addition, the GI50 in data set [5] came to 0.22 µM; in data set [6] it was 0.78 µM.
Take `COc1cc2c3c(n(CCCNCCNCCN)c(=O)c2cc1OC)-c1cc2c(cc1C3=O)OCO2`: the GI50 in data set [8] was 2.8 µM; in [1], 0.9 µM; in data set [2], 2.6 µM; in data set [3], 1.7 µM; in [4], 2.5 µM; in data set [5], 1.2 µM. The GI50 in data set [6] is 2.7 µM.
Consider `NCCCCCCCCn1c2c(c3ccccc3c1=O)C(=O)c1ccccc1-2`, for which the GI50 was found to be 2.82 µM in [7]; 2.14 µM in data set [8]; 1.66 µM in data set [1]; 3.8 µM in [2]; 3.47 µM in [3]; 3.47 µM in data set [4]. The GI50 in data set [5] worked out at 3.39 µM; in [6], 5.62 µM.

A word on the GI50: it is the concentration at which growth is held to half of that of the control. Read a low GI50 as more potent growth inhibition.
